Data on 46 compounds can be found in ChEMBL document CHEMBL1138921, “Discovery of 3,5-bis(trifluoromethyl)benzyl L-arylglycinamide based potent CCR2 antagonists” (Bioorg Med Chem Lett, 2006).

Assay [1] addresses T1, C-C chemokine receptor type 2 (Homo sapiens, UniProt P41597). Description: Displacement of [125I]MCP1 from human CCR2 expressed in CHO cells at 1 uM. It counts as cell-based. Summed up: (§1)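 Competition binding: CHO cells stably expressing human CCR2b (5 × 10⁴) incubated with ¹²⁵I-hMCP-1 (20–50 pM) plus varied unlabeled competitor, 60 min, room temperature, in 50 mM HEPES, 5 mM MgCl₂, 1 mM CaCl₂, pH 7.4. Ended by filtration through polyethyleneimine-soaked GF/B filters, washed with 25 mM HEPES pH 7.5/500 mM NaCl. Values given as IC₅₀ or % inhibition at 1 µM.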
Target sequence in this assay (P41597 whole entry, looked up): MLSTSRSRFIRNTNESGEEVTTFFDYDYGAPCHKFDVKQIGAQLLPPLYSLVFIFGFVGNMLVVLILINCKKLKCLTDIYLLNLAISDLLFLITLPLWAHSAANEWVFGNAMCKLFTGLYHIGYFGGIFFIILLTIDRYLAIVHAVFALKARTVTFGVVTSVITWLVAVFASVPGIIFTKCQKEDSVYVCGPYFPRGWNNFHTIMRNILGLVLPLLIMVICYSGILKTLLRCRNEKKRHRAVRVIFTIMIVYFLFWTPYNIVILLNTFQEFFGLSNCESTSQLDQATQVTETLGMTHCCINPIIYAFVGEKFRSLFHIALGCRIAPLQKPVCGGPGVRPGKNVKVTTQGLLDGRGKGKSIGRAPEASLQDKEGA
A general note: Loss of bound radioactivity is the signal in a displacement assay; it reports binding, not function.

For assay [2], the target named is T1, C-C chemokine receptor type 2. As to the kind of experiment: Displacement of [125I]MCP1 from human CCR2 expressed in CHO cells. It counts as cell-based. Summed up:
as §1

Another assay concerns Monocyte. Description: Inhibition of MCP1-induced chemotaxis of human monocytes. It counts as functional, cell-based. Summed up:
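Human monocytes loaded with Calcein-AM in Hanks' buffer with 0.01% BSA, 37 °C, 30 min, then washed and resuspended in phenol red-free RPMI 1640 with 0.01% BSA. Migration toward MCP-1 measured in disposable 96-well chemotaxis plates (5.7 mm diameter wells), 1.5 × 10⁵ cells/well.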

For a further assay, the target named is Substance-P receptor (Homo sapiens, UniProt P25103). As to the kind of experiment: Binding affinity to human NK1 receptor.
Substance-P receptor, sequence (P25103 whole entry): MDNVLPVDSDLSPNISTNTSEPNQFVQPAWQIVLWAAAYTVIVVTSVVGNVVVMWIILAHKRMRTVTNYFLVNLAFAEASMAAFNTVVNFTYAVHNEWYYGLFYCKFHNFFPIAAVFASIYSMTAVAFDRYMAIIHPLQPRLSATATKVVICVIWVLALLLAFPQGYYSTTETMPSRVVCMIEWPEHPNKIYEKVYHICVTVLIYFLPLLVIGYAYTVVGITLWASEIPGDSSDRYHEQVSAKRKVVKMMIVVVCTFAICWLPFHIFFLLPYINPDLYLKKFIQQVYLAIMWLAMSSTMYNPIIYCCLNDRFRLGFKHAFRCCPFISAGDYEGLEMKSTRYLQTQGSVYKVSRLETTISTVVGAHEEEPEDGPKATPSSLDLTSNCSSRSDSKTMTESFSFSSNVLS

pIC50, pKi: −log10 of the molar value.

In assay [1], `CC(NC(=O)[C@@H](NCCN(C)C)c1ccccc1)c1cc(C(F)(F)F)cc(C(F)(F)F)c1` (some centres undefined) came in with an inhibition of 28%. For `CN(C)CCN[C@@H](C(=O)NCc1cc(C(F)(F)F)cc(C(F)(F)F)c1)c1cccs1`, the negative-log IC50 (pIC50) in assay [2] was 6.06.

In turn, `O=C(NCc1cc(C(F)(F)F)cc(C(F)(F)F)c1)C(NCCN1CCOCC1)c1ccccc1` (centres undefined) showed a pIC50 in assay [2] of 6.24. On the same count and under the same terms, to `CC1CCN(CCN[C@H](C(=O)NCc2cc(C(F)(F)F)cc(C(F)(F)F)c2)c2ccccc2)CC1` belongs 6.12. Regarding `O=C(O)c1cc2cc(O)ccc2n1Cc1ccc(Cl)c(Cl)c1`, the negative logarithm of the Ki (pKi) in assay [2] is 7.54. Also, in the assay on Monocyte, the negative-log IC50 (pIC50) is 7.22. For the compound `CN(C)CCN[C@H](COCc1cc(C(F)(F)F)cc(C(F)(F)F)c1)c1ccccc1`, in assay [1], the inhibition is 6%.

As for `CN(C)CCN[C@@H](Cc1ccc(F)cc1)C(=O)NCc1cc(C(F)(F)F)cc(C(F)(F)F)c1`, in assay [1], the inhibition was found to be 1%. `CN(C)CCN[C@H](C(=O)NCc1cc(C(F)(F)F)cc(C(F)(F)F)c1)c1ccsc1` showed a pIC50 in assay [2] of 6.37. In the assay with Monocyte, `O=C(NC(=O)c1ccc2nccnc2c1)Nc1cccc(-c2ccccc2)c1` had a pIC50 of 7.22. In assay [1], `CN(C)CCNC(C(=O)NCc1cc(C(F)(F)F)cc(C(F)(F)F)c1)c1ccc(Br)cc1` (centres undefined) returned an inhibition of 25%. Same read-out and setting: to `CN(C)CCN[C@H](CN(Cc1cc(C(F)(F)F)cc(C(F)(F)F)c1)S(C)(=O)=O)c1ccccc1` belongs 0%. As for `CN(C)CCN[C@H](C(=O)NCc1cc(C(F)(F)F)cc(C(F)(F)F)c1)c1ccc(F)cc1`, the values for the pIC50 (at Substance-P receptor; in assay [2]) were 6.19 and 6.11, respectively.

As for `CN(C)CCNC(C(=O)NCc1cc(C(F)(F)F)cc(C(F)(F)F)c1)c1ccccc1` (centres undefined), the negative logarithm of the IC50 (pIC50) in assay [2] was 5.83.

In assay [2], `CCN(CC)CCNC(C(=O)NCc1cc(C(F)(F)F)cc(C(F)(F)F)c1)c1ccccc1` (centres undefined) showed a pIC50 of 6.17. In turn, `CN(C)CCN[C@H](C(=O)NCc1ccc(C(F)(F)F)cc1)c1ccccc1` showed an inhibition in assay [1] of 7%. On the same count and under the same terms, to `CN(C)CCN[C@H](CN(C)S(=O)(=O)c1cc(C(F)(F)F)cc(C(F)(F)F)c1)c1ccccc1` belongs 0%; to `CN(C)CCN[C@H](C(=O)NCc1cc(C(F)(F)F)cc(C(F)(F)F)c1)C1CCCCC1`, 9%. Compound `CN(C)CCN[C@H](CNC(=O)c1cc(C(F)(F)F)cc(C(F)(F)F)c1)c1ccccc1` gave an inhibition in assay [1] of 0%.

The compound `O=C(NCc1cc(C(F)(F)F)cc(C(F)(F)F)c1)C(NCCN1CCCC1)c1ccccc1` (centres undefined) gave a negative logarithm of the IC50 (pIC50) in assay [2] of 6.28. Regarding `COCCNC(C(=O)NCc1cc(C(F)(F)F)cc(C(F)(F)F)c1)c1ccccc1` (centres undefined), the inhibition in assay [1] amounted to 0%.

Turning to `CN(C)CCNC(C(=O)NCc1cc(C(F)(F)F)cc(C(F)(F)F)c1)c1ccc(Cl)cc1` (centres undefined), the pIC50 in assay [2] is 5.96. The same measure, in the same setting: the figure for `O=C(NCc1cc(C(F)(F)F)cc(C(F)(F)F)c1)[C@@H](NCCN1CCCCC1)c1ccc(F)cc1` is 6.76. In the case of `CC(=O)N(Cc1cc(C(F)(F)F)cc(C(F)(F)F)c1)C[C@@H](NCCN(C)C)c1ccccc1`, the inhibition in assay [1] came out at 4%. Regarding `CN(C)CCN[C@H](C(=O)NCc1cc(C(F)(F)F)cc(C(F)(F)F)c1)c1ccccc1`, in assay [2], the pIC50 is 6.00. In turn, `CN(C)CCN[C@H](CNS(=O)(=O)c1cc(C(F)(F)F)cc(C(F)(F)F)c1)c1ccccc1` yielded an inhibition in assay [1] of 0%. On the same count and under the same terms, to `CN(C)CCNC(C(=O)NCc1cc(C(F)(F)F)cc(C(F)(F)F)c1)c1cccc(Br)c1` (centres undefined) belongs 17%; to `O=C(NCc1cc(C(F)(F)F)cc(C(F)(F)F)c1)[C@@H](NCCCN1CCCCC1)c1ccccc1`, 26%. Turning to `O=C(NCc1cc(C(F)(F)F)cc(C(F)(F)F)c1)[C@@H](NCCN1CCCCCC1)c1ccccc1`, in assay [2], the pIC50 was 6.40. As for `NCCNC(C(=O)NCc1cc(C(F)(F)F)cc(C(F)(F)F)c1)c1ccccc1` (centres undefined), the inhibition in assay [1] stood at 14%. The same measure, in the same setting: to `CN(C)CCN[C@H](C(=O)N(C)Cc1cc(C(F)(F)F)cc(C(F)(F)F)c1)c1ccccc1` belongs 20%. Take `CC1CCCCN1CCN[C@H](C(=O)NCc1cc(C(F)(F)F)cc(C(F)(F)F)c1)c1ccccc1` (some centres undefined): in assay [2], the negative logarithm of the IC50 (pIC50) was 6.08.

`CN(C)CCNC(C(=O)NCc1cc(C(F)(F)F)cc(C(F)(F)F)c1)c1ccc(F)c(F)c1` (centres undefined) yielded an inhibition in assay [1] of 33%. The same measure, in the same setting: to `CN(C)CCN[C@H](C(=O)NCc1ccccc1C(F)(F)F)c1ccccc1` belongs 1%.

For the compound `Cc1ccc2c(c1)C1(CCN(CCc3coc(-c4ccc(F)cc4)n3)CC1)OC(=O)N2`, the pIC50 in assay [2] was 7.49; in the assay with Monocyte it was 6.00.

Consider `CC(C)CCNC(C(=O)NCc1cc(C(F)(F)F)cc(C(F)(F)F)c1)c1ccccc1` (centres undefined), for which, in assay [1], the inhibition turned out to be 0%. `O=C(NCc1cc(C(F)(F)F)cc(C(F)(F)F)c1)C(NCCN1CCCCC1)c1ccccc1` (centres undefined) had a negative-log IC50 (pIC50) in assay [2] of 6.47.

`CN(C)CCNCC(=O)NCc1cc(C(F)(F)F)cc(C(F)(F)F)c1` gave an inhibition in assay [1] of 0%. `O=C(NCc1cc(C(F)(F)F)cc(C(F)(F)F)c1)[C@@H](NCCN1CCCCC1)c1ccccc1`: in assay [2], the negative-log IC50 (pIC50) is 6.66. `Cc1cc(C)cc(CNC(=O)[C@@H](NCCN(C)C)c2ccccc2)c1` displayed an inhibition in assay [1] of 0%. Compound `Nc1ccc(C(F)(F)F)cc1C(=O)NCC(=O)NCC1CCN(Cc2ccc(Cl)cc2)CC1` gave a pIC50 in assay [2] of 6.70. The same measure, in the same setting: the figure for `CN(C)CCNC(C(=O)NCc1cc(C(F)(F)F)cc(C(F)(F)F)c1)c1ccco1` (centres undefined) is 6.23. Take `CN(C)CCN[C@H](C(=O)NCc1cccc(C(F)(F)F)c1)c1ccccc1`: in assay [1], the inhibition came to 5%. With `O=C(NCc1cc(C(F)(F)F)cc(C(F)(F)F)c1)[C@@H](NCCN1CCC(c2ccccc2)CC1)c1ccccc1`, in assay [2], the pIC50 is 6.09. Turning to `CN(C)CCN[C@@H](C(=O)NCc1cc(C(F)(F)F)cc(C(F)(F)F)c1)c1ccc(F)cc1`, the inhibition in assay [1] was determined as 8%. In the assay with Monocyte, `O=C(/C=C/c1ccc(Cl)c(Cl)c1)NCCCCCN1CCC(c2c[nH]c3ccc(O)cc23)CC1` returned a Kb of 25 nM. On to `COc1ccc([C@H](NCCN(C)C)C(=O)NCc2cc(C(F)(F)F)cc(C(F)(F)F)c2)cc1`, for which the inhibition in assay [1] worked out at 47%.

The term inhibition denotes the share of the control response that was lost under treatment. High values mean strong suppression, low ones little suppression. As a reminder, the pIC50 is the IC50 on a negative log10 scale, so that one unit is a factor of ten. A word on the pKi: it is −log10 of the Ki, conventionally taken in molar units. Low readings indicate a large Ki, high ones a small Ki.
